# Experimental data as given in ChEMBL document CHEMBL1155297, “Synthesis, antimicrobial and antioxidant activities of substituted pyrazoles, isoxazoles, pyrimidine and thioxopyrimidine derivatives” (2009).
# Tested on: Bacillus subtilis
# Test: Antibacterial activity against Bacillus subtilis NCIM 2063 at 200 ug/disk after 24 hrs by agar disk diffusion method
# Type: functional
# Conditions: NCIM 2063, 24 h, read-out: IZ
# In short: (§1)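 Agar disc diffusion on nutrient agar plates pre-inoculated with each bacterium. Sterile 6 mm filter-paper discs were moistened with compound in DMSO at the stated per-disc amount. Plates were incubated at 37 °C, and the growth-inhibition zone diameter was read after 24 h. Each determination was run in triplicate, and the mean of three independent readings is reported.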
row,SMILES,zone of inhibition at 200 µg/disc [mm]
1,CN1C(=N)C(C(CC(=O)c2ccccc2)C(=O)c2ccccc2)C(=N)N(C)C1=O (stereo not drawn),11
2,NC1=NC(=O)N=C(N)C1C(CS(=O)(=O)c1ccccc1)S(=O)(=O)c1ccccc1 (stereo not drawn),19
3,NC1=NN=C(N)C1C(CS(=O)(=O)c1ccccc1)S(=O)(=O)c1ccccc1 (stereo not drawn),33

# Tested on: Curvularia lunata
# Test: Antifungal activity against Curvularia lunata NCIM 716 at 200 ug/disk after 48 hrs by agar disk diffusion method
# Type: functional
# Conditions: NCIM 716, 48 h, read-out: IZ
# In short: (§2)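 Fungal disc diffusion on nutrient agar plates pre-inoculated with each fungus. 6 mm sterile paper discs carried the compound in DMSO at the stated amount per disc. Plates were held at 37 °C, and inhibition-zone diameter was measured after 48 h. Values are the mean of three independent triplicate readings.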
row,SMILES,zone of inhibition at 200 µg/disc [mm]
1,CN1C(=N)C(C(CC(=O)c2ccccc2)C(=O)c2ccccc2)C(=N)N(C)C1=O (stereo not drawn),15
2,NC1=NC(=O)N=C(N)C1C(CS(=O)(=O)c1ccccc1)S(=O)(=O)c1ccccc1 (stereo not drawn),21
3,NC1=NN=C(N)C1C(CS(=O)(=O)c1ccccc1)S(=O)(=O)c1ccccc1 (stereo not drawn),36

# Tested on: Radical scavenging activity
# Test: Antioxidant activity assessed as DPPH free radical scavenging activity at 100 uM after 20 mins
# Type: functional
# Conditions: not given
# In short: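 DPPH scavenging: compound solutions were added to DPPH in dioxane/ethanol and kept at ambient temperature for 20 min. Absorbance was read at 517 nm. The test–control difference was expressed as percent DPPH radical scavenging.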
row,SMILES,inhibition [%]
1,CN1C(=N)C(C(CC(=O)c2ccccc2)C(=O)c2ccccc2)C(=N)N(C)C1=O (stereo not drawn),23.8
2,NC1=NC(=O)N=C(N)C1C(CS(=O)(=O)c1ccccc1)S(=O)(=O)c1ccccc1 (stereo not drawn),28.8
3,NC1=NN=C(N)C1C(CS(=O)(=O)c1ccccc1)S(=O)(=O)c1ccccc1 (stereo not drawn),58.5

# Tested on: Fusarium solani
# Test: Antifungal activity against Fusarium solani NCIM 1330 at 200 ug/disk after 48 hrs by agar disk diffusion method
# Type: functional
# Conditions: NCIM 1330, 48 h, read-out: IZ
# In short: as §2
row,SMILES,zone of inhibition at 200 µg/disc [mm]
1,CN1C(=N)C(C(CC(=O)c2ccccc2)C(=O)c2ccccc2)C(=N)N(C)C1=O (stereo not drawn),13
2,NC1=NC(=O)N=C(N)C1C(CS(=O)(=O)c1ccccc1)S(=O)(=O)c1ccccc1 (stereo not drawn),19
3,NC1=NN=C(N)C1C(CS(=O)(=O)c1ccccc1)S(=O)(=O)c1ccccc1 (stereo not drawn),37

# Tested on: Aspergillus niger
# Test: Antifungal activity against Aspergillus niger NCIM 596 at 200 ug/disk after 48 hrs by agar disk diffusion method
# Type: functional
# Conditions: NCIM 596, 48 h, read-out: IZ
# In short: as §2
row,SMILES,zone of inhibition at 200 µg/disc [mm]
1,CN1C(=N)C(C(CC(=O)c2ccccc2)C(=O)c2ccccc2)C(=N)N(C)C1=O (stereo not drawn),16
2,NC1=NC(=O)N=C(N)C1C(CS(=O)(=O)c1ccccc1)S(=O)(=O)c1ccccc1 (stereo not drawn),18
3,NC1=NN=C(N)C1C(CS(=O)(=O)c1ccccc1)S(=O)(=O)c1ccccc1 (stereo not drawn),34

# Tested on: Bacillus subtilis
# Test: Antibacterial activity against Bacillus subtilis NCIM 2063 at 100 ug/disk after 24 hrs by agar disk diffusion method
# Type: functional
# Conditions: NCIM 2063, 24 h, read-out: IZ
# In short: as §1
row,SMILES,zone of inhibition at 100 µg/disc [mm]
1,CN1C(=N)C(C(CC(=O)c2ccccc2)C(=O)c2ccccc2)C(=N)N(C)C1=O (stereo not drawn),9
2,NC1=NC(=O)N=C(N)C1C(CS(=O)(=O)c1ccccc1)S(=O)(=O)c1ccccc1 (stereo not drawn),16
3,NC1=NN=C(N)C1C(CS(=O)(=O)c1ccccc1)S(=O)(=O)c1ccccc1 (stereo not drawn),31

# Tested on: Klebsiella pneumoniae
# Test: Antibacterial activity against Klebsiella pneumoniae NCIM 2957 at 200 ug/disk after 24 hrs by agar disk diffusion method
# Type: functional
# Conditions: NCIM 2957, 24 h, read-out: IZ
# In short: as §1
row,SMILES,zone of inhibition at 200 µg/disc [mm]
1,CN1C(=N)C(C(CC(=O)c2ccccc2)C(=O)c2ccccc2)C(=N)N(C)C1=O (stereo not drawn),9
2,NC1=NC(=O)N=C(N)C1C(CS(=O)(=O)c1ccccc1)S(=O)(=O)c1ccccc1 (stereo not drawn),18
3,NC1=NN=C(N)C1C(CS(=O)(=O)c1ccccc1)S(=O)(=O)c1ccccc1 (stereo not drawn),30

# Tested on: Staphylococcus aureus
# Test: Antibacterial activity against Staphylococcus aureus NCIM 5021 at 200 ug/disk after 24 hrs by agar disk diffusion method
# Type: functional
# Conditions: NCIM 5021, 24 h, read-out: IZ
# In short: as §1
row,SMILES,zone of inhibition at 200 µg/disc [mm]
1,CN1C(=N)C(C(CC(=O)c2ccccc2)C(=O)c2ccccc2)C(=N)N(C)C1=O (stereo not drawn),13
2,NC1=NC(=O)N=C(N)C1C(CS(=O)(=O)c1ccccc1)S(=O)(=O)c1ccccc1 (stereo not drawn),20
3,NC1=NN=C(N)C1C(CS(=O)(=O)c1ccccc1)S(=O)(=O)c1ccccc1 (stereo not drawn),32

# Tested on: not listed separately
# Test: Antioxidant activity assessed as nitric oxide production at 100 uM after 120 mins by Griess reagent method
# Type: functional
# Conditions: not given
# In short: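 Nitric oxide assay with Griess read-out. At intervals, 0.5 ml of incubation solution was mixed with 0.5 ml Griess reagent (1% sulfanilamide, 0.1% N-naphthylethylenediamine dihydrochloride, 2% o-phosphoric acid in water). The control received an equal amount of solvent and was handled identically.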
row,SMILES,inhibition [%]
1,CN1C(=N)C(C(CC(=O)c2ccccc2)C(=O)c2ccccc2)C(=N)N(C)C1=O (stereo not drawn),22.6
2,NC1=NC(=O)N=C(N)C1C(CS(=O)(=O)c1ccccc1)S(=O)(=O)c1ccccc1 (stereo not drawn),29.7
3,NC1=NN=C(N)C1C(CS(=O)(=O)c1ccccc1)S(=O)(=O)c1ccccc1 (stereo not drawn),60

# Tested on: Staphylococcus aureus
# Test: Antibacterial activity against Staphylococcus aureus NCIM 5021 at 100 ug/disk after 24 hrs by agar disk diffusion method
# Type: functional
# Conditions: NCIM 5021, 24 h, read-out: IZ
# In short: as §1
row,SMILES,zone of inhibition at 100 µg/disc [mm]
1,CN1C(=N)C(C(CC(=O)c2ccccc2)C(=O)c2ccccc2)C(=N)N(C)C1=O (stereo not drawn),10
2,NC1=NC(=O)N=C(N)C1C(CS(=O)(=O)c1ccccc1)S(=O)(=O)c1ccccc1 (stereo not drawn),18
3,NC1=NN=C(N)C1C(CS(=O)(=O)c1ccccc1)S(=O)(=O)c1ccccc1 (stereo not drawn),30

# Tested on: Proteus vulgaris
# Test: Antibacterial activity against Proteus vulgaris NCIM 2027 at 200 ug/disk after 24 hrs by agar disk diffusion method
# Type: functional
# Conditions: NCIM 2027, 24 h, read-out: IZ
# In short: as §1
row,SMILES,zone of inhibition at 200 µg/disc [mm]
1,CN1C(=N)C(C(CC(=O)c2ccccc2)C(=O)c2ccccc2)C(=N)N(C)C1=O (stereo not drawn),8
2,NC1=NC(=O)N=C(N)C1C(CS(=O)(=O)c1ccccc1)S(=O)(=O)c1ccccc1 (stereo not drawn),16
3,NC1=NN=C(N)C1C(CS(=O)(=O)c1ccccc1)S(=O)(=O)c1ccccc1 (stereo not drawn),25

# Tested on: Fusarium solani
# Test: Antifungal activity against Fusarium solani NCIM 1330 at 100 ug/disk after 48 hrs by agar disk diffusion method
# Type: functional
# Conditions: NCIM 1330, 48 h, read-out: IZ
# In short: as §2
row,SMILES,zone of inhibition at 100 µg/disc [mm]
1,CN1C(=N)C(C(CC(=O)c2ccccc2)C(=O)c2ccccc2)C(=N)N(C)C1=O (stereo not drawn),11
2,NC1=NC(=O)N=C(N)C1C(CS(=O)(=O)c1ccccc1)S(=O)(=O)c1ccccc1 (stereo not drawn),14
3,NC1=NN=C(N)C1C(CS(=O)(=O)c1ccccc1)S(=O)(=O)c1ccccc1 (stereo not drawn),34

# Tested on: Klebsiella pneumoniae
# Test: Antibacterial activity against Klebsiella pneumoniae NCIM 2957 at 100 ug/disk after 24 hrs by agar disk diffusion method
# Type: functional
# Conditions: NCIM 2957, 24 h, read-out: IZ
# In short: as §1
row,SMILES,zone of inhibition at 100 µg/disc [mm]
1,CN1C(=N)C(C(CC(=O)c2ccccc2)C(=O)c2ccccc2)C(=N)N(C)C1=O (stereo not drawn),7
2,NC1=NC(=O)N=C(N)C1C(CS(=O)(=O)c1ccccc1)S(=O)(=O)c1ccccc1 (stereo not drawn),16
3,NC1=NN=C(N)C1C(CS(=O)(=O)c1ccccc1)S(=O)(=O)c1ccccc1 (stereo not drawn),28

# Tested on: Proteus vulgaris
# Test: Antibacterial activity against Proteus vulgaris NCIM 2027 at 100 ug/disk after 24 hrs by agar disk diffusion method
# Type: functional
# Conditions: NCIM 2027, 24 h, read-out: IZ
# In short: as §1
row,SMILES,zone of inhibition at 100 µg/disc [mm]
1,CN1C(=N)C(C(CC(=O)c2ccccc2)C(=O)c2ccccc2)C(=N)N(C)C1=O (stereo not drawn),6
2,NC1=NC(=O)N=C(N)C1C(CS(=O)(=O)c1ccccc1)S(=O)(=O)c1ccccc1 (stereo not drawn),14
3,NC1=NN=C(N)C1C(CS(=O)(=O)c1ccccc1)S(=O)(=O)c1ccccc1 (stereo not drawn),24

# Tested on: Curvularia lunata
# Test: Antifungal activity against Curvularia lunata NCIM 716 at 100 ug/disk after 48 hrs by agar disk diffusion method
# Type: functional
# Conditions: NCIM 716, 48 h, read-out: IZ
# In short: as §2
row,SMILES,zone of inhibition at 100 µg/disc [mm]
1,CN1C(=N)C(C(CC(=O)c2ccccc2)C(=O)c2ccccc2)C(=N)N(C)C1=O (stereo not drawn),13
2,NC1=NC(=O)N=C(N)C1C(CS(=O)(=O)c1ccccc1)S(=O)(=O)c1ccccc1 (stereo not drawn),18
3,NC1=NN=C(N)C1C(CS(=O)(=O)c1ccccc1)S(=O)(=O)c1ccccc1 (stereo not drawn),33

# Tested on: Aspergillus niger
# Test: Antifungal activity against Aspergillus niger NCIM 596 at 100 ug/disk after 48 hrs by agar disk diffusion method
# Type: functional
# Conditions: NCIM 596, 48 h, read-out: IZ
# In short: as §2
row,SMILES,zone of inhibition at 100 µg/disc [mm]
1,CN1C(=N)C(C(CC(=O)c2ccccc2)C(=O)c2ccccc2)C(=N)N(C)C1=O (stereo not drawn),12
2,NC1=NC(=O)N=C(N)C1C(CS(=O)(=O)c1ccccc1)S(=O)(=O)c1ccccc1 (stereo not drawn),15
3,NC1=NN=C(N)C1C(CS(=O)(=O)c1ccccc1)S(=O)(=O)c1ccccc1 (stereo not drawn),31
